Assay outcomes as filed in PubChem.
A selection: hits, their analogues and other compounds. The true share with any hit is near 2.9%.
SENP7 block – SENP7 protease inhibitors, primary screen, biochemical, luminescence, uHTS. AID 434973, 2010. Sentrin-specific protease 7 (Homo sapiens), Q9BQF6. recombinant SENP7, Z-RLRGG-aminoluciferin luminescence, 40 min. 1.5% of 330,000 active. inhibition, % at 5 µM;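 active = inhibition above about 50% at the single test dose, limit read from the data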
SENP6 inh – SENP6 protease inhibitors, primary screen, biochemical, luminescence, uHTS; inhibition, % at 10 µM; Recombinant SENP6 catalytic domain, aminoluciferin luminescence; 1.8% of 330,000 active; Sentrin-specific protease 6 (Homo sapiens), Q9GZR1; AID 2599, 2010;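 active = inhibition above about 50% at the single tested dose, limit read from the data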
SENP8 block-1 – SENP8 protease inhibitors, primary screen, biochemical, luminescence. Sentrin-specific protease 8 (Homo sapiens), Q96LD8. purified SENP8, Z-RLRGG-aminoluciferin cleavage. inhibition, % at 10 µM. 1.2% of 330,000 active. AID 2540, 2010; in the data active = inhibition above about 50%
Target sequence (Q96LD8 whole entry, looked up): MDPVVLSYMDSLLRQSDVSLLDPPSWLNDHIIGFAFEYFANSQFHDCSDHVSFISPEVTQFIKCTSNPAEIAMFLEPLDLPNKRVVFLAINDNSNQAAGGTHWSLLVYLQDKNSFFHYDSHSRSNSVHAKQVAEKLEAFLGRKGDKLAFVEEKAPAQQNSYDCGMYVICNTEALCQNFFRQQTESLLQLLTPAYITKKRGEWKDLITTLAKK
HSP90 inh – HSP90 inhibitors, primary screen, cell lysate, luminescence; Heat shock protein HSP 90 (rabbit reticulocyte lysate; luciferase refolding); Rabbit reticulocyte lysate, luciferase refolding luminescence, 3 h; inhibition, % at 5.6 µM; 0.91% of 290,000 active; AID 1789, 2009;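 active = inhibition above the screen-wide mean plus 3 SD, computed separately per campaign, cut at about 16% in these data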;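 also: inhibitors lower the luminescence because luciferase stays unfolded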
SENP1 FRET inh – human SENP1 catalytic domain inhibitors, primary screen, biochemical, FRET, uHTS. inhibition, % at 10 µM. AID 624204, 2012. recombinant SENP1 catalytic domain, CyPet-SUMO1-YPet FRET cleavage. 0.21% of 360,000 active. Sentrin-specific protease 1 (Homo sapiens), Q9P0U3;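 active = inhibition at least 30% at 10 µM, raw YFP signal under a set limit, fluorescence ratio 0.5 to 1.5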
Target sequence (Q9P0U3 419-644 limits assumed): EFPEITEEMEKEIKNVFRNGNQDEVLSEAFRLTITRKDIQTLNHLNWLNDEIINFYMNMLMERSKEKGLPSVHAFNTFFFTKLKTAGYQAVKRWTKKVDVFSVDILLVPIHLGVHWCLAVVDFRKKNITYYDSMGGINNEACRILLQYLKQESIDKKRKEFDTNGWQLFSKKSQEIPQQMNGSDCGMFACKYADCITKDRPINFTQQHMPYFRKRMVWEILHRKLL
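System: Recombinant human SENP1 catalytic domain, His6-tagged | Incubation: Enzyme reaction for 50 min at room temperature, dark | Medium: Tris pH 8 with BME, BSA, NP40 and catalase | Also added: 25 nM SUMO1 FRET substrate | Compound: 10 µM single point, 0.5% DMSO | Measured by: FRET fluorescence in CFP and YFP emission channels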
SENP8 block-2 – human SENP8 protease inhibitors, primary screen, biochemical, fluorescence, Nedd8 protein substrate, uHTS. recombinant SENP8. 0.64% of 360,000 active. AID 602440, 2012. inhibition, % at 20 µM; in the data active = inhibition mostly above about 40%, no sharp cut-off; inactive = mostly below about 27%
SENP8 inh conf – human SENP8 protease inhibitors, confirmation, biochemical, Nedd8 protein substrate, single concentration. shares compounds with SENP8 block-2. purified SENP8, Nedd8-AMC/pro-Nedd8 cleavage fluorescence, 30 min. inhibition, % at 25 µM. 15% of 1,400 active. AID 624319, 2012; in the data active = inhibition mostly above about 39%, no sharp cut-off; inactive = mostly below about 34%
Large screens that a line does not name were inactive (follow-up assays come after a bar, where shown); ! = not confirmed by another sample.

CCn1c(SCC(=O)O)nnc1-c1ccccc1	none
COc1ccc(N2C(=O)CC(Nc3cccc([N+](=O)[O-])c3)C2=O)cc1 (stereo not given)	SENP8 block-2 47 | SENP8 inh conf inactive
Cc1cc(OCC(=O)Nc2ccc(Br)cc2)cc2c1C(=O)CC(C)(C)O2	SENP8 block-2 40.6 | SENP8 inh conf inactive
Cc1cccc(C(=O)NC2C(=O)NNC2c2ccc(Cl)cc2)c1 (stereo not given)	SENP8 block-2 44.5 | SENP8 inh conf inactive
CCCNC(=O)C1(C)CCCN(Cc2c3ccccc3nn2C)C1 (stereo not given)	none (no result: SENP7 block, SENP6 inh, SENP8 block-1, HSP90 inh)
O=S(=O)(c1ccc(NC(=S)Nc2ccc3c(c2)OCO3)cc1)N1CCOCC1	SENP8 block-2 44 | SENP8 inh conf inactive
CC1CN(c2ccc([N+](=O)[O-])c(NCCOc3ccc(Cl)cc3)c2)CC(C)N1 (stereo not given)	SENP8 block-2 46.2 | SENP8 inh conf inactive
COCCN(C(=O)COC(=O)c1ccc(Cl)s1)c1c(N)n(Cc2ccccc2)c(=O)[nH]c1=O	none (no result: HSP90 inh)
Cc1ccc2nc(SCC(=O)NCCc3ccccc3)nc(=O)n2c1	none (no result: HSP90 inh)
CN(C)c1ccc(/C=c2/sc3n(c2=O)NC2(c4ccccc4)N(C)C(=O)N(C)C2(c2ccccc2)N=3)cc1 (stereo not given)	none (no result: SENP1 FRET inh, SENP8 block-2)
CCN(Cc1ccccc1)CC(O)COC(c1ccc(OC)cc1)c1ccc(OC)cc1 (stereo not given)	none
CC1=C(SCCC#N)S/C(=C2\SC(C)=C(SCCC#N)S2)S1	SENP8 block-2 45.5 | SENP8 inh conf 69.3
CCc1c(C)c(C#N)c2[nH]c3ccccc3n2c1=S	none
COc1cc(C(=O)Nc2cc3c(cc2N2CCCCC2)n(C)c(=O)n3C)cc(OC)c1OC	none
COc1cc(OC)cc(C(=O)N[C@H](C(=O)OCC(=O)N2CCN(S(=O)(=O)c3ccc(C)cc3)CC2)C(C)C)c1	none (no result: SENP7 block, SENP6 inh, SENP8 block-1, HSP90 inh)
O=C(CNc1cccc([N+](=O)[O-])c1)N/N=C/c1ccc([N+](=O)[O-])o1	SENP8 block-2 40 | SENP8 inh conf inactive
Cc1ccc(C)c2c1CCCC2=O	none (no result: SENP7 block, SENP6 inh, SENP8 block-1, HSP90 inh)
Cn1c(CCCNC(=O)c2ccco2)nc2ccccc21	none (no result: SENP7 block, SENP6 inh, SENP8 block-1, HSP90 inh)
O=c1cc(CO)[nH]cc1OCc1ccccc1	SENP8 block-2 46 | SENP8 inh conf inactive
CC1CN(c2ccc([N+](=O)[O-])c(NCCOc3ccccc3)c2)CC(C)N1 (stereo not given)	SENP8 block-2 38.3 | SENP8 inh conf inactive
Cc1cccc(NC(=O)Cc2ccc(F)cc2)c1	SENP8 block-2 42 | SENP8 inh conf inactive
O=c1cc(-c2ccc(O)cc2)oc2cc(O)c([C@@H]3O[C@H](CO)[C@@H](O)[C@H](O)[C@H]3O)c(O)c12	SENP8 block-2 45 (no result: HSP90 inh) | SENP8 inh conf inactive
CN(C)c1ccc(NC(=S)c2ccc3ccccc3n2)cc1	SENP8 block-2 42 | SENP8 inh conf inactive
Cc1nnc(SCC(=O)Nc2cccc(S(=O)(=O)NC3=NCCCCC3)c2)n1Cc1ccccc1	none
COc1ccc(N2CCN(C(=O)c3c(C)nn(-c4ccccc4)c3C)CC2)cc1	none
Cc1ccc(Nc2nc(N)c([N+](=O)[O-])c(NCCO)n2)cc1C	SENP8 block-2 48 | SENP8 inh conf inactive
O=C(N/N=C/c1ccc([N+](=O)[O-])o1)c1ccccc1-n1cccc1	SENP8 block-2 42 | SENP8 inh conf inactive
N=c1n(CCCOc2ccccc2Cl)c2ccccc2n1CC(N)=O	none
Cc1ccc(S(=O)(=O)NC(=O)Nc2ccc(N(C)C)cc2)cc1	SENP8 block-2 75 | SENP8 inh conf 64
CCOc1[nH]n(-c2ccccc2)c(=O)c1C=Nc1ccc(C(=O)OC)cc1	SENP8 block-2 54 | SENP8 inh conf inactive
c1ccc2c(c1)cnc1ccccc12	none
Cn1c2ccccc2c2nnc(NN)nc21	SENP8 block-2 77 | SENP8 inh conf 38
O=c1cc(-c2ccc(O)cc2)oc2c1ccc1ccccc12	none (no result: HSP90 inh)
CCCCNS(=O)(=O)c1ccc2nc(-c3cccs3)cc(C(=O)NCC(OC)OC)c2c1	none (no result: SENP1 FRET inh, SENP8 block-2)
O=[N+]([O-])c1ccc(-[n+]2ccc3ccccc3c2)c([N+](=O)[O-])c1	SENP8 block-2 46 (no result: HSP90 inh) | SENP8 inh conf inactive
COc1ccc(CCNC(=O)CSc2nc(=O)n3cc(C)ccc3n2)cc1OC	SENP8 block-2 62 (no result: HSP90 inh) | SENP8 inh conf inactive
COc1ccc(/C=C2\SC(=S)N(CCC(=O)N3CCCCC3)C2=O)cc1	none
COc1ccc(NC(=O)C2=Cc3cccc(OC)c3OC2)cc1	none
COc1ccc2cc3[n+](cc2c1OC)CCc1cc2c(cc1-3)OCO2	SENP8 block-2 53! | SENP8 inh conf inactive
Cc1cc(=S)[nH]c2c(C)cccc12	SENP8 block-2 40.3 | SENP8 inh conf inactive
Cc1cccc(OCCC(=O)Nc2c(C)n(C)n(-c3ccccc3)c2=O)c1	SENP8 block-2 42 | SENP8 inh conf inactive
C[C@@H]1CN(Cc2nc(-c3cccs3)no2)C[C@H](C)O1	SENP8 block-2 42.4 | SENP8 inh conf inactive
N#CC(c1ccc(Cl)nn1)c1ccccc1Cl (stereo not given)	SENP8 block-2 41 | SENP8 inh conf inactive
Cc1ccc(S(=O)(=O)NC(CC(C)C)C(=O)NCCCn2nc(C)cc2C)cc1 (stereo not given)	none (no result: HSP90 inh)
Cc1c(C(=O)Nc2cccc(F)c2)cnn1-c1ccccc1	none
CN1CCC2(CC1)N=C(c1ccc(F)cc1)C(=S)N2C(=O)c1ccc(C(C)(C)C)cc1	SENP8 block-2 53 | SENP8 inh conf inactive
O=C(Nc1cccnc1)c1ccc([N+](=O)[O-])s1	SENP8 block-2 43 (no result: HSP90 inh) | SENP8 inh conf inactive
CC1CC(C)CN(C(=O)CCCNC(=O)c2ccc(Cl)cc2)C1 (stereo not given)	none
O=C(NCc1csc(-c2ccccc2)n1)c1cc(F)cc2c1OCOC2	none
NS(=O)(=O)c1ccc(N/N=C/c2ccc[nH]2)c([N+](=O)[O-])c1	SENP8 block-2 35 | SENP8 inh conf inactive
CCOC(=O)[C@]12CCCC=C1N(Cc1ccc3c(c1)OCO3)C(=O)[C@H](CC(=O)N1CCCCC1)C2	none (no result: SENP7 block, SENP6 inh, SENP8 block-1, HSP90 inh)
Cc1ccc(Nc2nc(N)c([N+](=O)[O-])c(N3CCOCC3)n2)cc1C	SENP8 block-2 41 | SENP8 inh conf inactive
Cc1[nH][nH]c(=O)c1C(c1cc2c(cc1Br)OCO2)c1c(C)[nH][nH]c1=O	none
CCCCNC(=O)c1sc(=S)n(-c2ccccc2OC)c1N	none
OCC[C@@H]1C[C@H](O)[C@@H](O)[C@@]2(OCCCc3cc(C(F)(F)F)ccc32)O1	none (no result: SENP7 block, SENP6 inh, SENP8 block-1, HSP90 inh)
CC(C)[C@H](NC(=O)N1CC(=O)Nc2ccccc21)C(=O)N[C@H](Cc1c[nH]c2ccccc12)C(=O)O	SENP8 block-2 44 | SENP8 inh conf inactive
